According to ChEMBL document CHEMBL2151006 (Eur J Med Chem, 2012):

Assays:
[1] = molecular target: T1, Cannabinoid receptor 1 (Homo sapiens, UniProt P21554); experiment: biochemical; assay type: cell-based, HEK293
[2] = species on record: Homo sapiens; experiment: Selectivity index, ratio of Ki for human recombinant CB1 receptor to Ki for human recombinant CB2 receptor
[3] = molecular target: T2, Cannabinoid receptor 2 (Homo sapiens, UniProt P34972); experiment: Displacement of [3H]CP55940 from human recombinant CB2 receptor transfected in HEK cell membranes; design: species or system HEK293
T2 sequence (P34972 whole entry): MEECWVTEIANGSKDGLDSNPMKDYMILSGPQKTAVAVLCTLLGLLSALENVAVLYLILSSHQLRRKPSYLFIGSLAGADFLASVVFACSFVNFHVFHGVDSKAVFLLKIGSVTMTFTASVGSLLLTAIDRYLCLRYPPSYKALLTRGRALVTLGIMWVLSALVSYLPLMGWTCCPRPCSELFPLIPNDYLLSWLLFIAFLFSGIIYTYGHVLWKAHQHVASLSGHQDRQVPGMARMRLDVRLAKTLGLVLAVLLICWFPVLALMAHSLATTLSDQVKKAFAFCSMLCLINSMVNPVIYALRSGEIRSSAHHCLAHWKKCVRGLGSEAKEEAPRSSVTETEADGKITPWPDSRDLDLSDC

[4] = molecular target: T2, Cannabinoid receptor 2; experiment: Agonist activity at human CB2 receptor transfected in CHO cell membranes by [35S]GTPgammaS binding assay; assay type: functional
[5] = molecular target: CYP3A4 (Homo sapiens, UniProt P08684); experiment: Metabolic stability assessed as human recombinant CYP3A4-mediated drug metabolism by measuring compound remaining after 1 hr; assay type: ADME; conditions: read-out: Drug metabolism
Sequence of CYP3A4 (P08684 whole entry): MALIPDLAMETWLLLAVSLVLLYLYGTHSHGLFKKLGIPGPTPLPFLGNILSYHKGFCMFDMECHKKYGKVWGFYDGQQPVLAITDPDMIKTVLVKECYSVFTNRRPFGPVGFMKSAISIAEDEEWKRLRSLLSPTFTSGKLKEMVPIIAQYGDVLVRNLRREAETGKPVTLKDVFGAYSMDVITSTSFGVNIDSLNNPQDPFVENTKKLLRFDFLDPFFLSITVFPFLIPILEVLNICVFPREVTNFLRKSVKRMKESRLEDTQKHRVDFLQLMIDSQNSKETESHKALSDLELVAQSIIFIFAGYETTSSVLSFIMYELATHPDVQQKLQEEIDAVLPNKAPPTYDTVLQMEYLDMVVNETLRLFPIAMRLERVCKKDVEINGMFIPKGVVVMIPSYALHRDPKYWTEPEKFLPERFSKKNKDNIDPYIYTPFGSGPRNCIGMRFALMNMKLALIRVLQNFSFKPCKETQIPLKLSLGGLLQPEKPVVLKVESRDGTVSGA
Outline: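 Recombinant hCYP3A4 at 20 pmol/mL in 100 mM phosphate pH 7.4 with 1 mM EDTA, […]. Incubation was 1 h at 37 °C with or without NADPH regenerating system, then stopped with cold acetonitrile. Percent remaining is the MS peak area with NADPH over that without, ×100.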

[6] = Metabolic stability in rat plasma assessed as compound remaining measured at 3 hrs; assay type: ADME, cell-free; conditions: read-out: Stability
Outline: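 Fresh rat plasma was spiked with compound and incubated at 37 °C with gentle agitation, in duplicate. Samples were taken at 0, 30 min and 3 h and proteins precipitated with acetonitrile. LC-ESI+-MS/MS in MRM mode; percent remaining is peak area relative to time 0.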

[7] = Intrinsic clearance in human liver microsomes; assay type: ADME, Microsome; conditions: read-out: CLH
[8] = Intrinsic clearance in rat liver microsomes; assay type: ADME, Microsome; conditions: read-out: CLH
[9] = system: MDR1; experiment: Apparent permeability across apical to basolateral side in human MDR1 transfected MDCK2 cells at 10 uM after 2 hrs; assay type: ADME, cell-based, Canis lupus familiaris, MDCK-II; conditions: dog, MDCK-MDR1
[10] = system: MDR1; experiment: Efflux ratio of permeability from basolateral to apical side over apical to basolateral side in human MDR1 transfected MDCK2 cells at 10 uM after 2 hrs; assay type: ADME, cell-based, Canis lupus familiaris, MDCK-II; conditions: dog, MDCK-MDR1
[11] = molecular target: T2, Cannabinoid receptor 2; conditions: CHO, 0.001 to 10 uM
[12] = molecular target: T1, Cannabinoid receptor 1; experiment: Agonist activity at human CB1 receptor transfected in CHO cell membranes by [35S]GTPgammaS binding assay; assay type: functional
[13] = molecular target: T1, Cannabinoid receptor 1; experiment: Agonist activity at human CB1 receptor transfected in CHO cell membranes at 0.001 to 30 uM by [35S]GTPgammaS binding assay relative to CP55940; assay type: functional

T1 sequence (P21554 whole entry): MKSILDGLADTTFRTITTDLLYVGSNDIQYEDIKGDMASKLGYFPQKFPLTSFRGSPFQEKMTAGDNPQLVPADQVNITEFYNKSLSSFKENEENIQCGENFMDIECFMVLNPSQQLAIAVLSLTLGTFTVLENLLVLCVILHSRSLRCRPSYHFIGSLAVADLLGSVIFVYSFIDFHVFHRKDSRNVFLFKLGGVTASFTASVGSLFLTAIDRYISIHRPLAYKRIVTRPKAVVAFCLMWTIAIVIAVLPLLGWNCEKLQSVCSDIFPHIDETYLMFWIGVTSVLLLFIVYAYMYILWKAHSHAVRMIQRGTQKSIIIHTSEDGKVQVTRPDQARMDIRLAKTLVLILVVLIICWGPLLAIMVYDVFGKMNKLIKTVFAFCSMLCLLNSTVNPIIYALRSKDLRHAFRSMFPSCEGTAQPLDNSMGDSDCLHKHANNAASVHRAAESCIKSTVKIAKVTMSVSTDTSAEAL

| Compound | Ki [1] | Ratio Ki [2] | Ki [3] | further results |
| --- | --- | --- | --- | --- |
| CCCn1cc(C(=O)N[C@@H]2C(C)(C)C3CC[C@]2(C)C3)c(=O)c2ccc(F)cc21 | 193 nM | 57 | 2.9 nM | – |
| C=Cn1cc(C(=O)N[C@@H]2C(C)(C)C3CC[C@]2(C)C3)c(=O)c2ccc(F)cc21 | 3570 nM | 235 | 15.2 nM | – |
| CN(C)CCn1cc(C(=O)N[C@@H]2C(C)(C)C3CC[C@]2(C)C3)c(=O)c2ccc(Sc3ccccc3)cc21 | 28.8 nM | 23 | 1.3 nM | – |
| CCCCCn1cc(C(=O)NCCN2CCOCC2)c(=O)c2ccc(Sc3ccccc3)cc21 | 63.2 nM | 0.5 | 119 nM | – |
| CCCCCn1cc(C(=O)NCc2ccc(Cl)c(Cl)c2)c(=O)c2ccc(-c3ccccc3)cc21 | 390 nM | < 0.04 | > 10000 nM | – |
| CCCCn1cc(C(=O)N[C@@H]2C(C)(C)C3CC[C@]2(C)C3)c(=O)c2ccc(Sc3ccccc3)cc21 | 4.7 nM | 31 | 0.1 nM | – |
| CCCCCn1cc(C(=O)NC(C)C)c(=O)c2ccc(Sc3ccccc3)cc21 | 20.9 nM | 1.4 | 14.8 nM | – |
| CCn1cc(C(=O)N[C@@H]2C(C)(C)C3CC[C@]2(C)C3)c(=O)c2ccc(F)cc21 | 960 nM | 131 | 7.3 nM | EC50 [4]: 17.2 nM; remaining at 1 h [5]: 1%; remaining at 3 h [6]: 92%; microsomal CLint [7]: > 700 µL/min/mg; microsomal CLint [8]: > 700 µL/min/mg; Papp A→B at 2 h, 10 µM [9]: 0.17 ×10⁻⁶ cm/s; efflux ratio at 2 h, 10 µM [10]: 1; Emax [11]: 45% |
| CCCCCn1cc(C(=O)NOCc2ccccc2)c(=O)c2ccc(Sc3ccccc3)cc21 | 12.9 nM | 0.7 | 19.3 nM | – |
| CCCn1cc(C(=O)N[C@@H]2C(C)(C)C3CC[C@]2(C)C3)c(=O)c2ccc(Sc3ccccc3)cc21 | 11 nM | 31 | 0.4 nM | – |
| CCCCCn1cc(C(=O)N[C@@H]2C(C)(C)C3CC[C@]2(C)C3)c(=O)c2ccc(Sc3ccccc3)cc21 | 2.45 nM | 27.2 | 0.09 nM | – |
| Cn1cc(C(=O)N[C@@H]2C(C)(C)C3CC[C@]2(C)C3)c(=O)c2ccc(F)cc21 | > 10000 nM | > 106 | 93.9 nM | – |
| CCCCCn1cc(C(=O)NCc2ccc(Cl)c(Cl)c2)c(=O)c2ccc(Br)cc21 | 660 nM | 5 | 130 nM | – |
| CCCCCn1cc(C(=O)NC23CC4CC(CC(C4)C2)C3)c(=O)c2ccc(F)cc21 | – | 38 | – | – |
| O=C(NN1CCCCC1)c1cn(-c2ccc(Cl)cc2)c2cc(F)ccc2c1=O | > 10000 nM | – | > 10000 nM | – |
| CCCCCn1cc(C(=O)NC2CN3CCC2CC3)c(=O)c2ccc(Sc3ccccc3)cc21 (centres undefined) | 151 nM | 1.7 | 89.1 nM | – |
| CCCCCn1cc(C(=O)NN(C)C)c(=O)c2ccc(Sc3ccccc3)cc21 | 86.6 nM | 1.1 | 77.5 nM | – |
| CCCCCn1cc(C(=O)NN2CCCCC2)c(=O)c2ccc(Sc3ccccc3)cc21 | 28.9 nM | 2.2 | 13.3 nM | – |
| Cn1cc(C(=O)N[C@@H]2C(C)(C)C3CC[C@]2(C)C3)c(=O)c2ccc(Sc3ccccc3)cc21 | 1870 nM | 117 | 16 nM | – |

| Compound | Ki [1] | Ratio Ki [2] | Ki [3] | further results |
| --- | --- | --- | --- | --- |
| CCCCCn1cc(C(=O)NC(CC)CO)c(=O)c2ccc(Sc3ccccc3)cc21 (centres undefined) | 58.2 nM | 2.9 | 19.9 nM | – |
| CCCCCn1cc(C(=O)NCc2ccc(Cl)c(Cl)c2)c(=O)c2ccc(Sc3ccccc3)cc21 | 420 nM | < 0.04 | > 10000 nM | EC50 [12]: 791 nM; Emax [13]: 55.8%; remaining at 1 h [5]: 25%; remaining at 3 h [6]: 100%; microsomal CLint [7]: > 700 µL/min/mg; microsomal CLint [8]: > 700 µL/min/mg; Papp A→B at 2 h, 10 µM [9]: 0.14 ×10⁻⁶ cm/s; efflux ratio at 2 h, 10 µM [10]: 0.4 |
| CC1(C)C2CC[C@](C)(C2)[C@@H]1NC(=O)c1cn(CCCCO)c2cc(F)ccc2c1=O | 398 nM | 26 | 15.2 nM | – |
| CC1(C)C2CC[C@](C)(C2)[C@@H]1NC(=O)c1cn(CCCCO)c2cc(Sc3ccccc3)ccc2c1=O | 38.6 nM | 15 | 2.5 nM | – |
| CCCCCn1cc(C(=O)NOC)c(=O)c2ccc(Sc3ccccc3)cc21 | 490 nM | 1.4 | 340 nM | – |
| Cc1cccc(Cn2cc(C(=O)N[C@@H]3C(C)(C)C4CC[C@]3(C)C4)c(=O)c3ccc(Sc4ccccc4)cc32)c1 | 669 nM | 5 | 139 nM | – |
| CN(C)CCn1cc(C(=O)N[C@@H]2C(C)(C)C3CC[C@]2(C)C3)c(=O)c2ccc(F)cc21 | – | – | 7.9 nM | – |
| Cc1cccc(Cn2cc(C(=O)N[C@@H]3C(C)(C)C4CC[C@]3(C)C4)c(=O)c3ccc(F)cc32)c1 | > 10000 nM | > 317 | 31.5 nM | – |
| O=C(NN1CCCCC1)c1cn(-c2ccc(F)cc2)c2cc(Sc3ccccc3)ccc2c1=O | > 10000 nM | – | > 10000 nM | – |
| CCn1cc(C(=O)N[C@@H]2C(C)(C)C3CC[C@]2(C)C3)c(=O)c2ccc(Sc3ccccc3)cc21 | 181 nM | 42 | 4.4 nM | – |
| CC1(C)C2CC[C@](C)(C2)[C@@H]1NC(=O)c1cn(CCCCSc2ccccc2)c2cc(Sc3ccccc3)ccc2c1=O | > 10000 nM | > 1540 | 6.5 nM | – |
| CC1(C)C2CC[C@](C)(C2)[C@@H]1NC(=O)c1c[nH]c2cc(F)ccc2c1=O | – | > 10 | – | – |
| COCCn1cc(C(=O)N[C@@H]2C(C)(C)C3CC[C@]2(C)C3)c(=O)c2ccc(F)cc21 | 297 nM | 54 | 5.5 nM | – |
| CCCCn1cc(C(=O)N[C@@H]2C(C)(C)C3CC[C@]2(C)C3)c(=O)c2ccc(F)cc21 | 14.4 nM | 17 | 0.8 nM | – |
| CCCCCn1cc(C(=O)NC23CC4CC(CC(C4)C2)C3)c(=O)c2ccc(Sc3ccccc3)cc21 | – | 3.3 | – | – |
| CCCCCn1cc(C(=O)N[C@@H]2C(C)(C)C3CC[C@]2(C)C3)c(=O)c2ccc(F)cc21 | 4 nM | 17 | 0.3 nM | – |
| CCCCCn1cc(C(=O)N2CCC[C@H]2C(N)=O)c(=O)c2ccc(Sc3ccccc3)cc21 | 1490 nM | 6.5 | 230 nM | – |
| CC1(C)C2CC[C@](C)(C2)[C@@H]1NC(=O)c1cnc2cc(F)ccc2c1O | > 10000 nM | – | 957 nM | – |
| COCCn1cc(C(=O)N[C@@H]2C(C)(C)C3CC[C@]2(C)C3)c(=O)c2ccc(Sc3ccccc3)cc21 | 23.8 nM | 22 | 1.1 nM | – |
